Results of several laboratories.
Each line is one published result; the experiments were not run side by side.
Read-out: cell growth or viability

The IC50 of `O=C(O)CCCc1ccc(N(CCCl)CCCl)cc1` is reported as 29400 nM (OVCAR-3; CCK-8; 48 h).
`Cc1cc(N(CCOS(C)(=O)=O)CCOS(C)(=O)=O)ccc1C=O` gave an IC50 of 0.263 µg/mL (ACHN).
With `C[C@H]1CN(c2ccncc2NC(=O)c2ccc(F)c(-c3c(F)cccc3F)n2)C[C@@H](N)[C@@H]1O` the GI50 was 156 nM (RPMI-8226; thymidine uptake).
`COc1cc2c3c(n(CCCNCCO)c(=O)c2cc1OC)-c1cc2c(cc1C3=O)OCO2` gave a GI50 of 500 nM (OVCAR-3).
The IC50 of `CC(C)C[C@H](NC(=O)OCc1ccccc1)C(=O)N[C@@H](Cc1ccccc1)C(=O)N[C@@H](CC(C)C)C(=O)C(=O)Nc1ccccc1` is reported as 843 nM (RPMI-8226; MTS; 72 h).
`CCOP(=S)(OCC)Oc1nc(Cl)c(Cl)cc1Cl` gave an IC50 of ~11600 nM (ReNcell VM; imaging; 24 h).
`CC(C)C[C@H](NC(=O)OCc1ccccc1)C(=O)N[C@@H](CC(C)C)C(=O)N[C@@H](CC(C)C)C(=O)C(=O)Nc1cccc2ncccc12` gave an IC50 of 134 nM (RPMI-8226; MTS; 72 h).
`CCCCC/C=C\C/C=C\C/C=C\C/C=C\CCCC(=O)NCCO` has an IC50 of ~11400 nM (ReNcell VM; imaging; 24 h).
